From ChEMBL document CHEMBL4513216, “Probing the Open Global Health Chemical Diversity Library for Multistage-Active Starting Points for Next-Generation Antimalarials” (ACS Infect Dis, 2020) come the findings set out here.

The nature of the data set: Toxicity liver stage against HepG2, at 10uM. The class given is cell-based. More on the design: test concentration 10 uM, cell line HepG2-A16-CD81EGFP. To be noted: human, HepG2-A16-CD81EGFP cells; read-out: INHIBITION
A digest of the protocol:
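Uninfected HepG2-A16-CD81EGFP cells, 3 × 10^3 per well, 1536-well, plated on prespotted compound at 10 μM final, parasite-free screening media added to match infected plates; puromycin 10 μM positive, DMSO 0.5% negative; run in parallel with 48 h PbLuc assay at 37 °C, 5% CO2; viability by CellTiter-Glo luminescence, normalized to controls.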
On to `Cn1c(CC(=O)O)c(Sc2ccccc2)c2ccccc21`, for which the cytotoxicity at 10 µM worked out at 4.35%.
As to `CC(=O)N1CCC(N2CCN3C(=O)N(c4ccccc4)C[C@H]3C2)CC1`, the cytotoxicity at 10 µM came out at 1.35%.
On to `COc1cccc(CNc2c(O)c(=O)c2=O)c1`, for which the cytotoxicity at 10 µM came out at 5.78%.
In the case of `COc1ccc(C)cc1NC(=O)Nc1cnc(O)nc1O`, the cytotoxicity at 10 µM is -3.79%.
In the case of `CC1=C(c2ccc(F)cc2)S(=O)(=O)N=C1N1CCc2ccccc21`, the cytotoxicity at 10 µM was -1.29%.
For the compound `COCC(O)CN1CCC(=O)N(CC(=O)C(C)(C)C)Cc2ccccc21` (configuration not stated), the cytotoxicity at 10 µM was 6.31%.
Then `CC(C)CC(=O)N1CC(=O)N(CCc2ccccc2)CC(O)C1` (configuration not stated), with -6.4%; and `CCOC(=O)N1CC(=O)N(Cc2cccc(OC)c2OC)CC(O)C1` (configuration not stated), with -3.66%; and `O=C(Cc1csc(-c2ccccc2F)n1)NCc1cccc(C(=O)O)c1`, with -5.48%.
Regarding `O=C(c1ccccc1F)N1CCN(c2ccc(-n3cccn3)nn2)CC1`, the cytotoxicity at 10 µM is -18.3%.
With `O=S(=O)(C1CC1)N1CCC(Cn2cccn2)CC1`, the cytotoxicity at 10 µM was -8.29%.
For `O=S(=O)(c1ccccc1Br)N1CCC2(CC1)OCCS2`, the cytotoxicity at 10 µM is -1.86%.
`O=C1COc2ccc(Br)cc2CN1CC1CC1`: the cytotoxicity at 10 µM is -3.46%.
In the case of `COCCN(Cc1ccoc1)S(=O)(=O)c1ccc(F)c(C)c1`, the cytotoxicity at 10 µM is -7.15%.
To `c1coc(CN2CC[C@@H]3O[C@@H](COCc4ccncc4)CC[C@@H]32)c1` belongs -155%.
In the case of `O=C(O)C1CCN(C(=O)Cn2ccc3c(Cl)cccc32)CC1`, the cytotoxicity at 10 µM was -3.91%.
`Cc1nc(CN2C(=O)C[C@@H]3[C@@H]2CCN3C(=O)C2CCOCC2)cs1`: the cytotoxicity at 10 µM is -10.8%.
To `CC(=O)c1cccc(S(=O)(=O)NCCNC(=O)c2snnc2C)c1` belongs -0.302%; to `CCn1nccc1CN(C)c1nc(N)nc2c1nc(C)n2C`, -4.83%.
Then `CSCc1cccc(S(=O)(=O)NCCO)c1`, with -0.138%; and `CCOc1ccc2oc(-c3cnn(C)c3C)c(O)c(=O)c2c1`, with 7.72%.
To `Cc1noc(C)c1C(=O)N[C@@H]1CC[C@@H](Oc2ccccc2)[C@@H]1O` belongs 0.395%; to `CS(=O)(=O)N1CCCCC1c1ccc(Nc2cnccn2)nc1` (configuration not stated), 6.39%.
As for `Cc1nc(Nc2ncccn2)cc(C2CCCN2C)n1` (configuration not stated), the cytotoxicity at 10 µM was -16.5%.
Then `CN(C)C(=O)CN1CCC(c2cncc(-c3cccc(Cl)c3)n2)CC1`, with -33.3%; and `Cc1cc2c(=O)n3c(nc2s1)CCN(C(=O)c1ccn(C)n1)CC3`, with -9.68%.
To `Cc1cc(N)cc(C2CN(Cc3cc[nH]n3)CCO2)n1` (configuration not stated) belongs -29.1%; to `Cc1nc(NC2CCCC2)cc(C2CCN2C(=O)c2cnn(C)c2)n1` (configuration not stated), 8.89%.
To `O=S1(=O)NC2(CCCN(Cc3ccc(F)cc3)C2)COc2ccccc21` (configuration not stated) belongs 7.63%.
For the compound `CC(C)(C)C(O)CN1CCN(Cc2ccc(C#N)cc2)CC1` (configuration not stated), the cytotoxicity at 10 µM is -8.88%.
To `CCC(=O)N1CCN(C(=O)NCc2c(C)cc(C)cc2C)CC1` belongs 6.12%; to `CCn1nnnc1-c1cccc(NC(=O)CCn2cc(C)cn2)c1`, 1.66%.
Then `Clc1snnc1CN(Cc1cccs1)C1CC1`, with -8.78%; and `CSCC(=O)N1CCOC(c2nc(C(C)(C)C)n[nH]2)C1` (configuration not stated), with -9.58%.
In the case of `Cc1ccc(CNC(=O)COc2ccc3c(c2)OCC3O)cc1` (configuration not stated), the cytotoxicity at 10 µM was -5.67%.
For `Cc1ccccc1Cn1cnc2oc(C)c(C(=O)O)c2c1=O`, the cytotoxicity at 10 µM was -1.49%.
Take `COc1ccc(Br)cc1CC(=O)Nc1cc(C)n[nH]1`: the cytotoxicity at 10 µM was -0.405%.
Take `CN(C(=O)NCC1(CN2CCOCC2)CCCCC1)C1CC1`: the cytotoxicity at 10 µM is -1.91%.
To `Cn1cc(-c2nc(CN3CCOC(Cn4cccn4)C3)cs2)cn1` (configuration not stated) belongs -4.04%; to `COCC(=O)N(C)Cc1ccc(F)c(F)c1`, -140%; to `CCCc1n[nH]c(C2CN(C(=O)CCn3cc(C)cn3)CCO2)n1` (configuration not stated), 10.3%.
To `COc1c(C2CCCN2C(=O)c2cnn(C)c2C2CC2)c(C)nn1C` (configuration not stated) belongs -2.43%; to `Cc1cnn(CCCNC(=O)C2CCCCN2Cc2ccncc2)c1` (configuration not stated), -7.85%.
`Cc1cnn(CCCNC(=O)C2CCCCN2Cc2cccnc2)c1` (configuration not stated): the cytotoxicity at 10 µM is -8.97%.
Turning to `Cc1ccc(OC(C)CNC(=O)c2c[nH]nn2)cc1` (configuration not stated), the cytotoxicity at 10 µM was -0.0422%.
For the compound `C[C@@H]1CN(Cc2ccccc2)CCN1C(=O)NCc1nccs1`, the cytotoxicity at 10 µM is -142%.
Then `CCOCC1CCN(C(=O)c2sc(C)cc2OC(F)F)CC1`, with 7.95%; and `CCN1CCN(C(=O)C(C)SC)CC1` (configuration not stated), with 11.4%; and `CCOc1cc(C(=O)O)cc(-c2ccccc2)c1OC`, with -9.88%.
Then `CN(C)C(=O)c1cccc(NC(=O)N2CCCC(C(F)(F)F)C2)c1` (configuration not stated), with 6.37%; and `COCCCN1CCCN(C(C)C(=O)Nc2ccnn2C(C)C)CC1` (configuration not stated), with -8.8%; and `CC(NCC1=Cc2cc(Cl)ccc2OC1)c1nnc2n1CCCC2` (configuration not stated), with -11.4%.
Turning to `CC(C)C1CN(C(=O)c2ccc(C(N)=O)cc2)CCS1` (configuration not stated), the cytotoxicity at 10 µM was -4.03%.
Then `Cn1cc(CCNC(=O)NC2CCS(=O)(=O)C2)cn1` (configuration not stated), with -12.9%; and `Cn1ccnc1CN1C[C@@H](CN2CCCC2)[C@@H](CO)C1`, with 4.34%.
As for `Cc1cc2ccccc2n1CCC(=O)NCCCc1nnc(N)s1`, the cytotoxicity at 10 µM was found to be 19.6%.
Turning to `c1cc(CN2CCC(Cc3noc(C4CC4)n3)CC2)c2c(c1)OCO2`, the cytotoxicity at 10 µM amounted to 7.69%.
As to `O=C(COCc1ccccc1)N1CCCC(OCc2cccnc2)C1` (configuration not stated), the cytotoxicity at 10 µM is -2.65%.
As to `Cc1ccc(OC2(C(=O)O)CCN(C(=O)c3cccs3)CC2)cn1`, the cytotoxicity at 10 µM was 0.92%.
On to `CC(=O)c1cc(CC(=O)NCc2cccc(F)c2F)cs1`, for which the cytotoxicity at 10 µM is 2.95%.
Regarding `CC(C)n1ccnc1C1CCCN(c2cncc(N(C)C)n2)C1` (configuration not stated), the cytotoxicity at 10 µM was 10.1%.
Take `CCn1c(C)cc(C(=O)N2C[C@@H](C(=O)O)[C@H](c3ccccc3C)C2)c1C`: the cytotoxicity at 10 µM was -7.71%.
Then `Cc1cccnc1C(Nc1nccc(C2CCCC2)n1)C1CC1` (configuration not stated), with -121%; and `O=C1CCC2(CCNCC2)CN1Cc1nncn1CCc1ccccc1`, with -10.1%.
Regarding `CN(C)C(=O)N1CCN(Cc2nc3ccccc3[nH]2)[C@H]2CS(=O)(=O)C[C@H]21`, the cytotoxicity at 10 µM was -150%.
With `CN(Cc1ccc(F)cc1)[C@@H]1CN(C(=O)c2cccs2)C[C@H]1O`, the cytotoxicity at 10 µM worked out at 3.92%.
Then `CC(=O)Nc1nc(CN2CCCCC2Cn2cncn2)cs1` (configuration not stated), with 1.12%.
Then `CC(O)CN1CCC(CNCc2ccccc2C(F)(F)F)CC1` (configuration not stated), with -9.27%.
`CCN(CC)CC1CN(CCc2ccccc2)Cc2nccn2C1` (configuration not stated): the cytotoxicity at 10 µM was -9.61%.
Take `CN(C)CC(=O)N1CC2(CCN(C(=O)Nc3ccccc3)C2)C1`: the cytotoxicity at 10 µM is 4.17%.
As for `COc1cc(N2C[C@H]3CN(C(=O)c4cccnc4)C[C@H]3C2)ncn1`, the cytotoxicity at 10 µM is -141%.
For the compound `c1ccc(CN2CCc3ncnc(C4CC4)c3CC2)cc1`, the cytotoxicity at 10 µM is -156%.
